Laboratory results taken from publication PMC12753540 (Investigational New Drugs, 2025).
Several values for one entry are separate records, joined by “and”; a condition that tells them apart may be missing. Identical values can stand only once. Marks after values point to notes of the source that are not given here.

Columns and labels:
[1] = cited from earlier work
advanced solid tumors = details: monotherapy, cited from earlier work
[2] = Phase 1 study: plasma pharmacokinetics, non-compartmental analysis; type: in vivo, human (Japanese patients); details: for tmax, Median (range) / Cmax / Vd/F / half-life: oral; for tmax, Median (range) / Cmax / Vd/F / half-life / Tmax: plasma; for Cmax / Vd/F / half-life / Tmax: human; for Vd/F: Arithmetic mean (SD); for half-life: t1/2, Arithmetic mean (SD); for Tmax: po, Median (range)
[3] = Phase 1 study: safety and tolerability; type: in vivo, human (Japanese patients with advanced solid tumors)
Method in brief: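 Oral dosing was 240 mg BID on Days 1–7 (Cohort 1) or 160 mg BID on Days 1–14 (Cohort 2) of 28-day cycles, after a single dose on C0D1, using a rolling-6 escalation design. DLTs were assessed over Cycles 0 and 1. AEs were coded by MedDRA and graded by CTCAE v4.03. The TEAE window ran from first dose to 30 (+7) days after the last dose or discontinuation. Relatedness was judged by the investigator. Data were summarized descriptively for all patients who received ≥1 dose.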

[4] = test system: advanced solid malignancies; assay: Phase 1 study: antitumor activity; type: in vivo, human (Japanese patients); details: for Best overall response: Complete response / Best overall response: Partial response: confirmed; for Best overall response: Stable disease: maintained ≥ 7 weeks from Cycle 1 Day 1; for Median PFS: Kaplan-Meier, data cutoff May 25, 2023
Method in brief: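 Oral twice-daily dosing on Days 1–7 of 28-day cycles, after a single oral dose on C0D1 (4-day Cycle 0). Tumors were imaged by CT or MRI at baseline, then by the same method every 8 weeks (±1 week) until progression, per RECIST 1.1. CR/PR needed confirmation ≥4 weeks later, and SD had to last ≥7 weeks from C1D1. ORR was limited to measurable disease, with Clopper-Pearson 95% CI; PFS by Kaplan–Meier.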

[5] = test system: advanced gastric cancer, metastatic melanoma, non-small-cell lung cancer; details: in combination with durvalumab; phase 2 studies; cited from earlier work
[6] = Multiple-dose administration, Cohort 1 240 mg BID (n = 6)
[7] = Multiple-dose administration, Cohort 2 160 mg BID (n = 6)
[8] = Single-dose administration, Cohort 1 240 mg (n = 6)
[9] = Single-dose administration, Cohort 2 160 mg (n = 6)
[10] = 160 mg, Single-dose administration, Cohort 2 160 mg (n = 6)
[11] = 240 mg, Single-dose administration, Cohort 1 240 mg (n = 6)
[12] = Cohort 1 240 mg BID (n = 6), Any grade
[13] = Cohort 2 160 mg BID (n = 6), Any grade

What does the source list for `C[C@@H]1COCCN1c1cc(C2([S@](C)(=N)=O)CC2)nc(-c2cc[nH]c3nccc2-3)n1` [ceralasertib]?
Median tmax ([1]; Caucasian patients, PATRIOT study): 0.5 to 4 h; Mean t1/2 after single dosing ([1]; PATRIOT studies, at higher doses): 11.2 to 12.8 h; Disease control (evaluable patients) (advanced solid tumors; 39 of 66 evaluable patients): 59%; Confirmed partial response (advanced solid tumors; 66 evaluable patients): 5 n; Stable disease or unconfirmed PR (advanced solid tumors; 66 evaluable patients): 34 n; AUCss, Geometric mean (CV%) [2, 6]: 94,970 (20.38) ng x h/mL; AUCss,last, Geometric mean (CV%) [2, 6]: 92,140 (20.55) ng x h/mL; CLss/F, Arithmetic mean (SD) [2, 6]: 2.568 (0.4725) L/h; Css,max, Geometric mean (CV%) [2, 6]: 11,970 (16.26) ng/mL; tss,max, Median (range) ([2]; Multiple-dose administration, Cohort 1 240 mg BID (n = 6), Cycle 1 Day 7): 1.97 (0.95–2.83) h; AUCss, Geometric mean (CV%) [2, 7]: 57,400 (17.41) ng x h/mL; AUCss,last, Geometric mean (CV%) [2, 7]: 56,020 (17.05) ng x h/mL; CLss/F, Arithmetic mean (SD) [2, 7]: 2.822 (0.4864) L/h; Css,max, Geometric mean (CV%) [2, 7]: 8132 (16.01) ng/mL; tss,max, Median (range) ([2]; Multiple-dose administration, Cohort 2 160 mg BID (n = 6), Cycle 1 Day 8): 1.87 (0.52–2.92) h; AUC(0–12), Geometric mean (CV%) [2, 8]: 54,260 (12.8) ng x h/mL; AUCinf, Geometric mean (CV%) [2, 8]: 102,800 (20.67) ng x h/mL; AUClast, Geometric mean (CV%) [2, 8]: 100,700 (19.14) ng x h/mL; CL/F, Arithmetic mean (SD) [2, 8]: 2.4 L/h and 2.375 (0.4926) L/h; Vz/F, Arithmetic mean (SD) [2, 8]: 40.47 (7.307) L; t1/2, Arithmetic mean (SD) [2, 8]: 12.24 (3.472) h; tmax, Median (range) [2, 8]: 2.04 (1.98–3.97) h; AUC(0–12), Geometric mean (CV%) [2, 9]: 39,160 (16.33) ng x h/mL; AUCinf, Geometric mean (CV%) [2, 9]: 71,440 (29.19) ng x h/mL; AUClast, Geometric mean (CV%) [2, 9]: 69,120 (25.54) ng x h/mL; CL/F, Arithmetic mean (SD) [2, 9]: 2.3 L/h and 2.318 (0.6707) L/h; Vz/F, Arithmetic mean (SD) [2, 9]: 43.03 (8.284) L; tmax, Median (range) [2, 9]: 1.92 (0.85–2.13) h; Cmax ([2]; 160 mg): 6550 ng/mL; Vd/F ([2]; 160 mg, Vss/F, Multiple-dose administration, Cohort 2 160 mg BID (n = 6)): 35.3 L; half-life [2, 10]: 13.9 h; Cmax ([2]; 240 mg): 7670 ng/mL; Vd/F ([2]; 240 mg, Vss/F, Multiple-dose administration, Cohort 1 240 mg BID (n = 6)): 33.8 L; Vd/F ([2]; 240 mg, Vz/F, Single-dose administration, Cohort 1 240 mg (n = 6)): 40.5 L; half-life [2, 11]: 12.2 h; Tmax [2, 10]: 1.9 h; Tmax [2, 11]: 2 h; Accumulation of ceralasertib in plasma ([2]; multiple administrations at 160 mg or 240 mg): up to 1.8 fold; Arithmetic mean TCP ([2]; range across both cohorts, multiple dosing): 0.82–0.94; Dose proportionality of exposure ([2]; single and multiple dosing, 160 mg and 240 mg): A trend suggesting a dose-proportional increase in exposure; Any DLT ([3]; Cohort 1 240 mg BID (n = 6)): 1 (16.7)* n (%); Any SAE ([3]; Cohort 1 240 mg BID (n = 6)): 0 n (%); Any SAE related to treatment ([3]; Cohort 1 240 mg BID (n = 6)): 0 n (%); Any SAE related to treatment, Grade ≥ 3 ([3]; Cohort 1 240 mg BID (n = 6)): 0 n (%); Any SAE, Grade ≥ 3 ([3]; Cohort 1 240 mg BID (n = 6)): 0 n (%); Any TEAE ([3]; Cohort 1 240 mg BID (n = 6)): 6 (100) n (%); Any TEAE leading to death ([3]; Cohort 1 240 mg BID (n = 6)): 0 n (%); Any TEAE leading to discontinuation of ceralasertib ([3]; Cohort 1 240 mg BID (n = 6)): 1 (16.7)* n (%); Any TEAE leading to discontinuation of ceralasertib, Related to treatment ([3]; Cohort 1 240 mg BID (n = 6)): 1 (16.7)* n (%); Any TEAE leading to dose interruption of ceralasertib ([3]; Cohort 1 240 mg BID (n = 6)): 0 n (%); Any TEAE leading to dose interruption of ceralasertib, Related to treatment ([3]; Cohort 1 240 mg BID (n = 6)): 0 n (%); Any TEAE leading to dose reduction of ceralasertib ([3]; Cohort 1 240 mg BID (n = 6)): 1 (16.7) n (%); Any TEAE leading to dose reduction of ceralasertib, Related to treatment ([3]; Cohort 1 240 mg BID (n = 6)): 1 (16.7) n (%); Any TEAE, Grade ≥ 3 ([3]; Cohort 1 240 mg BID (n = 6)): 1 (16.7)* n (%); Any TRAE ([3]; Cohort 1 240 mg BID (n = 6)): 5 (83.3) n (%); Any TRAE leading to death ([3]; Cohort 1 240 mg BID (n = 6)): 0 n (%); Any TRAE, Grade ≥ 3 ([3]; Cohort 1 240 mg BID (n = 6)): 1 (16.7)* n (%); TEAE: Anemia [3, 12]: 3 n (%); TEAE: Constipation [3, 12]: 2 n (%); TEAE: Nausea [3, 12]: 3 n (%); TEAE: Neutrophil count decreased [3, 12]: 2 n (%); TEAE: Platelet count decreased [3, 12]: 2 n (%); Any DLT ([3]; Cohort 2 160 mg BID (n = 6)): 1 (16.7)^† n (%); Any SAE ([3]; Cohort 2 160 mg BID (n = 6)): 2 (33.3) n (%); Any SAE related to treatment ([3]; Cohort 2 160 mg BID (n = 6)): 1 (16.7)^† n (%); Any SAE related to treatment, Grade ≥ 3 ([3]; Cohort 2 160 mg BID (n = 6)): 1 (16.7)^† n (%); Any SAE, Grade ≥ 3 ([3]; Cohort 2 160 mg BID (n = 6)): 2 (33.3) n (%); Any TEAE ([3]; Cohort 2 160 mg BID (n = 6)): 6 (100) n (%); Any TEAE leading to death ([3]; Cohort 2 160 mg BID (n = 6)): 0 n (%); Any TEAE leading to discontinuation of ceralasertib ([3]; Cohort 2 160 mg BID (n = 6)): 0 n (%); Any TEAE leading to discontinuation of ceralasertib, Related to treatment ([3]; Cohort 2 160 mg BID (n = 6)): 0 n (%); Any TEAE leading to dose interruption of ceralasertib ([3]; Cohort 2 160 mg BID (n = 6)): 1 (16.7)^† n (%); Any TEAE leading to dose interruption of ceralasertib, Related to treatment ([3]; Cohort 2 160 mg BID (n = 6)): 1 (16.7)^† n (%); Any TEAE leading to dose reduction of ceralasertib ([3]; Cohort 2 160 mg BID (n = 6)): 1 (16.7)^† n (%); Any TEAE leading to dose reduction of ceralasertib, Related to treatment ([3]; Cohort 2 160 mg BID (n = 6)): 1 (16.7)^† n (%); Any TEAE, Grade ≥ 3 ([3]; Cohort 2 160 mg BID (n = 6)): 2 (33.3) n (%); Any TRAE leading to death ([3]; Cohort 2 160 mg BID (n = 6)): 0 n (%); Any TRAE, Grade ≥ 3 ([3]; Cohort 2 160 mg BID (n = 6)): 1 (16.7)^† n (%); TEAE: Anemia [3, 13]: 4 n (%); TEAE: Nausea [3, 13]: 4 n (%); TEAE: Platelet count decreased [3, 13]: 4 n (%); TEAE: White blood cell count decreased [3, 13]: 3 n (%); Patients with grade ≥ 3 treatment-emergent adverse event ([3]; both cohorts, 12 patients treated): 3 patients; Overall tolerability ([3]; monotherapy, both regimens): well tolerated with an acceptable safety profile; Patients with low grade (grade ≤ 2) events only ([3]; of 12 patients enrolled): 9 patients; Best overall response: Not evaluable ([4]; Cohort 1 240 mg BID (n = 6)): 1 (16.7) n (%); Best overall response: Not evaluable, No post-baseline assessment ([4]; Cohort 1 240 mg BID (n = 6)): 1 (16.7) n (%); Best overall response: Objective response ([4]; Cohort 1 240 mg BID (n = 6)): 0 n (%); Best overall response: Progressive disease ([4]; Cohort 1 240 mg BID (n = 6)): 3 n (%) and 3 (50.0) n (%); Best overall response: Complete response ([4]; Cohort 1 240 mg BID (n = 6)): 0 n (%); Best overall response: Partial response ([4]; Cohort 1 240 mg BID (n = 6)): 0 n (%); Best overall response: Stable disease ([4]; Cohort 1 240 mg BID (n = 6)): 2 n (%) and 2 (33.3) n (%); Median PFS ([4]; Cohort 1 240 mg BID): 2.1 months; Best overall response: Not evaluable ([4]; Cohort 2 160 mg BID (n = 6)): 0 n (%); Best overall response: Not evaluable, No post-baseline assessment ([4]; Cohort 2 160 mg BID (n = 6)): 0 n (%); Best overall response: Objective response ([4]; Cohort 2 160 mg BID (n = 6)): 0 n (%); Best overall response: Progressive disease ([4]; Cohort 2 160 mg BID (n = 6)): 2 n (%) and 2 (33.3) n (%); Best overall response: Complete response ([4]; Cohort 2 160 mg BID (n = 6)): 0 n (%); Best overall response: Partial response ([4]; Cohort 2 160 mg BID (n = 6)): 0 n (%); Best overall response: Stable disease ([4]; Cohort 2 160 mg BID (n = 6)): 4 n (%) and 4 (66.7) n (%); Median PFS ([4]; Cohort 2 160 mg BID): 3.3 months; Patients with best objective response of stable disease ([4]; both cohorts in total, 12 patients): 6 patients; Objective response rates (ORR) [5]: 14 to 31%
